Active and inactive are the calls of the source. The calls are words filed in the database; no cut-off is given here.
Tests used:
[1] = (§1) Antiproliferative activity against mouse BALB/3T3 cells at 290 uM after 72 hrs by SRB assay; format: cell-based; conditions: BALB/3T3 cells, read-out: GI
How it was run: (§2)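 SRB test of adherent cells after 72 h exposure at the highest concentration, 100 µg/ml (290 µM). Cells plated at 1 × 10^4 per well 24 h before treatment; TCA fixation, 0.4% SRB staining, OD 540 nm. Result expressed as % inhibition of proliferation.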

[2] = (§3) Antiproliferative activity against human MCF10 cells at 290 uM after 72 hrs by SRB assay; format: cell-based; conditions: MCF10 cells, read-out: GI; how it was run: as §2
A549 = test: Antiproliferative activity against human A549 cells at 290 uM; format: functional; conditions: read-out: GI
MCF7 [3] = test: Antiproliferative activity against human MCF7 cells at 290 uM after 72 hrs by SRB assay; format: functional; how it was run: as §2
[4] = Antiproliferative activity against human LoVo/DX cells at 290 uM; format: functional; conditions: read-out: GI
LoVo = test: Antiproliferative activity against human LoVo cells at 290 uM; format: functional; conditions: read-out: GI
MCF7 [5] = test: Antiproliferative activity against human MCF7 cells after 72 hrs by SRB assay; format: functional, cell-based; conditions: MCF7, 72 h
How it was run: (§4)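 Adherent cells plated at 1 × 10^4 per well 24 h before treatment, then exposed 72 h to compounds diluted from 20 mg/mL DMSO stock (0.01–1000 µg/mL). Fixed in cold 50% TCA at 4°C for 1 h, stained with 0.4% sulforhodamine B, bound dye extracted with 10 mM Tris, OD at 540 nm. Triplicates, 3–5 experiments; IC50 per experiment, mean ± SD.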

[6] = Antiproliferative activity against HLMEC after 72 hrs by SRB assay; design: species or system Homo sapiens; how it was run: as §4
HL60/MX2 [7] = test: Antiproliferative activity against human HL60/MX2 cells at 290 uM after 72 hrs by MTT assay; format: functional, cell-based
How it was run: (§5)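 MTT read-out in leukemia cells exposed 72 h to the highest concentration, 100 µg/ml (290 µM), expressed as % proliferation inhibition. Cells seeded at 1 × 10^4 per well 24 h beforehand; MTT for 4 h, DMF/SDS lysis, 570 nm.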

HL-60 [8] = test: Antiproliferative activity against human HL60 cells at 290 uM after 72 hrs by MTT assay; format: functional, cell-based; how it was run: as §5
BALB/3T3 [9] = test: Antiproliferative activity against mouse BALB/3T3 cells after 72 hrs by SRB assay; format: cell-based; conditions: BALB/3T3, 72 h; how it was run: as §4
BALB/3T3 [10] = test: as §1; format: cell-based; conditions: balb/3t3, 72 h, 290 µM; how it was run: as §2
MCF10 [11] = test: as §3; format: cell-based; conditions: mcf10, 72 h, 290 µM; how it was run: as §2
[12] = Antiproliferative activity against HLMEC at 290 uM after 72 hrs by SRB assay; conditions: human; how it was run: as §2
MCF10 [13] = test: Antiproliferative activity against human MCF10 cells after 72 hrs by SRB assay; format: cell-based; conditions: MCF10, 72 h; how it was run: as §4
HL-60 [14] = test: Antiproliferative activity against human HL60 cells after 72 hrs by MTT assay; format: functional, cell-based; conditions: HL-60, 72 h
How it was run: (§6)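 Leukemia cells seeded at 1 × 10^4 per well 24 h before adding compounds (0.01–1000 µg/mL from DMSO stock), exposed 72 h. MTT (5 mg/mL stock) added for 4 h, then DMF/SDS lysis mixture; absorbance at 570 nm read after 24 h. Triplicates per experiment, 3–5 repeats; IC50 calculated per experiment, reported as mean ± SD.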

HL60/MX2 [15] = test: Antiproliferative activity against human HL60/MX2 cells after 72 hrs by MTT assay; format: functional, cell-based; conditions: HL60/MX2, 72 h; how it was run: as §6

| SMILES | IC50 (MCF7 [5]) | IC50 [6] | growth inhibition (GI) (HL60/MX2 [7]) | growth inhibition (GI) (HL-60 [8]) | IC50 (BALB/3T3 [9]) | Activity (BALB/3T3 [10]) | growth inhibition (GI) (MCF7 [3]) | IC50 (MCF10 [13]) | also measured |
| --- | --- | --- | --- | --- | --- | --- | --- | --- | --- |
| CC(C)C[C@H](NC(=O)[C@@H](O)[C@H](N)Cc1ccccc1)C(=O)O [UBENIMEX] | 150 µM |  |  |  |  |  |  |  | inhibition at 72 h, 290 µM [1]: 37.7%; inhibition at 72 h, 290 µM [2]: 26.9%; inhibition of growth at 290 µM (A549): 48%; inhibition of growth at 290 µM (MCF7 [3]; MCF7, 72 h, read-out: GI): 63.8%; inhibition of growth at 290 µM [4]: 26.9%; inhibition of growth at 290 µM (LoVo): 54.8% |
| O=C(O)C1Cc2cc(O)c(Br)c(O)c2C=N1 (stereo not given) |  |  | inactive | inactive |  | Non-Toxic | inactive |  | Activity (MCF10 [11]): Non-Toxic; Activity [12]: Non-Toxic |
| O=C(O)C1Cc2cc(O)c(I)cc2C=N1 (stereo not given) |  |  | inactive | inactive |  | Non-Toxic | inactive |  | Activity (MCF10 [11]): Non-Toxic; Activity [12]: Non-Toxic |
| CCOC(=O)C(Cc1cc(OCc2ccccc2)cc(OCc2ccccc2)c1)(NC=O)C(=O)OCC |  | 46.5 µM | inactive | inactive | 68.6 µM |  | inactive |  |  |
| O=C(O)C1CCc2cc(O)c(O)cc2C=N1 (stereo not given) | 1700 µM | 1590 µM | inactive | inactive |  | Non-Toxic |  | 3330 µM |  |
| C[C@@]1(C(=O)O)Cc2cc(O)c(O)cc2C2C(Cl)C(=O)N21 (stereo not given in full) | 1200 µM | 1140 µM | inactive | inactive | 1960 µM |  |  | 1960 µM |  |
| O=C(O)C1Cc2cc(O)cc(O)c2C=N1 (stereo not given) |  |  | inactive | inactive |  | Non-Toxic | inactive |  | Activity (MCF10 [11]): Non-Toxic; Activity [12]: Non-Toxic |
| COc1cc2c(cc1OC)CCC(C(=O)OCc1ccccc1)(C(=O)OCc1ccccc1)N=C2 | 734 µM | 657 µM |  | inactive | 929 µM |  |  |  |  |

More lines, main results first:

| IC50 (MCF7 [5]) | SMILES | IC50 [6] | growth inhibition (GI) (HL60/MX2 [7]) | growth inhibition (GI) (HL-60 [8]) | IC50 (BALB/3T3 [9]) | Activity (BALB/3T3 [10]) | growth inhibition (GI) (MCF7 [3]) | IC50 (MCF10 [13]) | also measured |
| --- | --- | --- | --- | --- | --- | --- | --- | --- | --- |
| 1240 µM | O=C(O)C1Cc2cc(O)c(O)cc2C=N1 (stereo not given) | 1550 µM | inactive | inactive | 1830 µM |  |  |  |  |
| 660 µM | O=C(O)C1Cc2c(O)c(O)cc(Br)c2C=N1 (stereo not given) | 562 µM |  |  | 1260 µM |  |  | 1440 µM | IC50 (HL-60 [14]): 104 µM; IC50 (HL60/MX2 [15]): 247 µM |
| 342 µM | O=C(O)C1Cc2cc(O)c(O)c(I)c2C=N1 (stereo not given) | 307 µM | inactive | inactive |  | Non-Toxic |  | 897 µM |  |
| 224 µM | O=C(O)C1Cc2cc(O)c(O)c(Br)c2C=N1 (stereo not given) | 126 µM | inactive |  | 183 µM |  |  | 904 µM | IC50 (HL-60 [14]): 156 µM |
| 84.7 µM | O=C(O)C1Cc2cc(O)c(O)c(O)c2C=N1 (stereo not given) | 150 µM |  |  | 235 µM |  |  | 249 µM | IC50 (HL-60 [14]): 124 µM; IC50 (HL60/MX2 [15]): 149 µM |
